Consider 1 compound from ChEMBL document CHEMBL5344432, “Identification of a Dual Autophagy and REV-ERB Inhibitor with in Vivo Anticancer Efficacy” (J Med Chem, 2024).

Structures are written as SMILES. Activity calls are given as the source filed them. Where only a bound is given, the exact number is not on record here.

Data set [1] in a line: Metabolic stability in human liver microsomes assessed as parent compound remaining preincubated for 15 mins followed by UDPGA addition and measured after 2 hrs by LC-MS/MS analysis. Format: ADME, Microsome. As to conditions: time 135 min, read-out: Stability. In outline: (§1)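 Mouse and human liver microsomes incubated with UDPGA cofactor. Half-life and percent parent remaining at 120 min reported. Mean of at least two independent experiments, each in two technical replicates.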
(Liver microsomes are vesicles of endoplasmic reticulum, rich in cytochrome P450 enzymes.)

Data set [2] is described as follows: Metabolic stability in dog liver microsomes assessed as parent compound remaining preincubated for 15 mins followed by NADPH addition and measured after 1 to 2 hrs by LC-MS/MS analysis. Format: ADME, Canis lupus familiaris, Microsome. Conditions: time 75-135 min. In outline:
(§2)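 Microsomal stability assessed in mouse, human, rat or dog liver microsomes with NADPH cofactor. Half-life and percent parent remaining at 60 and 120 min reported. Mean of at least two independent experiments, each in two technical replicates.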

A short description of data set [3]: Aqueous kinetic solubility of the compound in PBS at pH 7.4 at 250 uM incubated for 24 hrs by UPLC/MS analysis. It is filed as physicochemical. As to conditions: read-out: Kinetic_solubility. An outline of the steps:
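Kinetic solubility measured in phosphate-buffered saline, pH 7.4. Mean of at least two independent experiments, each run in two technical replicates.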

A short description of data set [4]: Tolerability in CD1 mouse assessed as reduction in body weight at 69 micromol/kg, ip administered every daily for 8 days. It is filed as toxicity, organism-based. Conditions: in vivo, 192 h, dose 69 µmol/kg, time 8 day. In outline: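 Body weight tracked in female CD1 mice under three regimens: 138 μmol/kg (62 mg/kg) ip daily, assessed after 2 days; 138 μmol/kg every other day over 8 days; 69 μmol/kg (31 mg/kg) daily over 8 days.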

A short description of data set [5]: Metabolic stability in mouse liver microsomes assessed as parent compound remaining preincubated for 15 mins followed by NADPH addition and measured after 2 hrs by LC-MS/MS analysis. Conditions: time 135 min, read-out: Stability. It is filed as ADME, Microsome. An outline of the steps: as §2
Data set [6] relates to A375 (human). Description: Inhibition of autophagy in human A375 cells expressing EGFP-LC3B assessed as increase in SQSTM1 protein level at 2.5 uM after 24 hrs by immunoblotting analysis. Background: In western blotting, separated proteins are transferred to a membrane and probed.
The test system of data set [7] is BT-474. Description: Cytotoxicity against human BT-474 cells. Format: functional. An outline of the steps:
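BT-474 breast cancer cells and nontumorigenic HMECs treated 48 h with concentrations up to 30 μM. CC50 derived from concentration–response viability plots. Values >30 μM assigned when viability fell by less than 50% of vehicle at 30 μM. Mean ± SEM, n ≥ 3.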

A short description of data set [8]: Metabolic stability in mouse liver microsomes assessed as half life preincubated for 15 mins followed by NADPH addition and measured after 1 to 2 hrs by LC-MS/MS analysis. Format: ADME, Microsome. Conditions: liver microsomes, time 75-135 min. An outline of the steps: as §2
The test system of data set [9] is A-375. Description: Antitumor activity against human A-375 cells xenografted in NMRI-Foxn1nu mouse assessed as reduction in tumor weight at 30 mg/kg, ip administered as 3 days on and 2 days off schedule and measured after 15 days. It is filed as functional. The arrangement: scale not given: the % may be the effect or the level left. As to conditions: time 15 day. An outline of the steps: (§3)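 Female NMRI-Foxn1nu mice with subcutaneous A375 flank tumors, grouped by matched tumor volume. Dosing: 30 mg/kg ip or saline, 3 days daily then 2 days off. Tumors measured by digital caliper until day 15. Excised tumors then sized as (W × D × L)/2 and weighed. n = 8; Mann–Whitney two-tailed test for the excised endpoints.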
In general terms: In xenograft studies the graft and the host belong to different species.

Data set [10] concerns A375 (human). Description: Inhibition of autophagy in human A375 cells expressing EGFP-LC3B assessed as accumulation of autophagosome after 24 hrs by Hoechst 33342 staining based fluorescent microscopy analysis. Conditions: dose 1.25-5 µM.
Data set [11] can be described thus: Metabolic stability in mouse liver microsomes assessed as half life preincubated for 15 mins followed by UDPGA addition and measured after 2 hrs by LC-MS/MS analysis. Format: ADME, Microsome. As to conditions: time 135 min. An outline of the steps: as §1
Data set [12] can be described thus: Metabolic stability in human liver microsomes assessed as parent compound remaining preincubated for 15 mins followed by NADPH addition and measured after 2 hrs by LC-MS/MS analysis. Conditions: time 135 min, read-out: Stability. It is filed as ADME, Microsome. An outline of the steps:
as §2

The nature of data set [13]: Tolerability in CD1 mouse assessed as change in body weight at 69 micromol/kg, ip administered as 3 days on and 2 days off schedule and measured after 15 days. Format: toxicity, organism-based. As to conditions: in vivo, 360 h, dose 69 µmol/kg, time 15 day. In outline: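 Female CD1 mice given 69 μmol/kg (31 mg/kg) ip, 3 days daily then 2 days off, or saline. Body weight, food intake and water intake monitored daily for 15 days. Weight expressed relative to the day before treatment (100%). Mean ± SEM, n = 3.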

A short description of data set [14]: Metabolic stability in mouse liver microsomes assessed as parent compound remaining preincubated for 15 mins followed by NADPH addition and measured after 1 hr by LC-MS/MS analysis. It is filed as ADME, Microsome. As to conditions: time 75 min, read-out: Stability. An outline of the steps:
as §2

The subject of data set [15] is A-375. Description: Antitumor activity against human A-375 cells xenografted in NMRI-Foxn1nu mouse assessed as reduction in tumor volume at 30 mg/kg, ip administered as 3 days on and 2 days off schedule and measured after 15 days. Format: functional. The arrangement: scale not given: the % may be the effect or the level left. As to conditions: time 15 day. An outline of the steps: as §3

Data set [16] relates to A-375. Description: Antitumor activity against human A-375 cells xenografted in NMRI-Foxn1nu mouse assessed as effect on autophagy by measuring increase in LC3-II/LC3-I ratio expression at 30 mg/kg, ip administered for 2 days by immunoblotting analysis. Format: functional, organism-based. As to conditions: time 2.0 day. An outline of the steps:
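Female NMRI-Foxn1nu mice bearing flank subcutaneous xenografts of GFP-LC3 reporter A375 cells, matched for tumor size, given 30 mg/kg ip or saline for 2 days. Euthanized 48 h after first injection. Tumor lysates immunoblotted with anti-LC3B for GFP-LC3-I and GFP-LC3-II. n = 3; unpaired two-tailed t test versus saline.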

The nature of data set [17]: Tolerability in CD1 mouse assessed as lethargy at 138 micromol/kg, ip. Format: toxicity. As to conditions: in vivo, dose 138 µmol/kg. An outline of the steps:
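Female CD1 mice given daily ip injections at 138 μmol/kg (62 mg/kg). Animals observed for arched backs and lethargy.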

Data set [18] is described as follows: Toxicity in NMRI-Foxn1nu mouse xenografted with human A-375 cells assessed as reduction in body weight at 30 mg/kg, ip administered as 3 days on and 2 days off schedule and measured after 15 days. It is filed as organism-based. Conditions: in vivo, 360 h, time 15 day. In outline:
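A375 xenograft-bearing female NMRI-Foxn1nu mice received 30 mg/kg ip or saline on a 3-days-on/2-days-off schedule. Body weight recorded daily to day 15, expressed relative to weight on the day before treatment (set to 100%). n = 8.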

For data set [19], the system named is MDA-MB-231. Description: Cytotoxicity against human MDA-MB-231 cells. It is filed as functional. An outline of the steps: (§4)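 Human cancer lines (A375, MDA-MB-231, OMM-1, UPMM-2, CAPAN-2, HepG2, HT-29, HCT116) treated up to 30 μM. CC50 derived from concentration–response viability plots. Mean ± SEM, n ≥ 6. Two-tailed unpaired t test used between compounds.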

Data set [20] deals with Capan-2. Description: Cytotoxicity against human Capan-2 cells. It is filed as functional. In outline: as §4
For data set [21], the system named is BT-474. Description: Induction of apoptosis in human BT-474 cells assessed as increase in caspase activity after 24 hrs. Format: functional, cell-based. As to conditions: dose 2.5-10 µM. An outline of the steps: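 BT-474 cells treated at a range of concentrations. Apoptosis read out as caspase activity and as cleaved PARP protein by immunoblot.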
A short description of data set [22]: Cmax in CD1 mouse at 10 mg/kg, ip measured upto 24 hrs. Format: ADME, organism-based. More on the design: dose 10 mg/kg, time < 24 hrs, route ip. Conditions: in vivo. An outline of the steps: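 Female CD1 mice given a single 10 mg/kg ip dose. Plasma concentration–time profile analyzed by noncompartmental analysis for half-life and volume of distribution. A two-compartment model was also fitted.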

The CC50 is the concentration at which the toxic effect on the cells reaches its halfway point. In general, half-life refers to the time needed for the level to fall by half in the phase considered. Broadly, the Cmax is the maximum level reached in the sampled fluid or tissue. With `Fc1ccc(C2(NCc3ccc(F)c(CC4CCNCC4)c3)CCCC2)cc1`, the remaining at 2 h in data set [1] was determined as 95%; in [5] it was 72%; in [12], 68%. The Stability in [2] amounted to 89%. For the same compound, the solubility kinetic at 24 h, 250 µM in [3] was greater than 250 µM. In addition, the Activity entry in data set [4] is given as “Toxic”; in data set [9], 56%; in [13], “Non-Toxic”; in data set [15] it was 60%; in [17], “Non-Toxic”; in [18], “Non-Toxic”. In addition, the Activity entry in data set [21] is “Dose-Dependent Effect”. The inhibition entry in data set [6] is “Active”. Further, the CC50 was 2310 nM in data set [7], 2970 nM in data set [19] and 6860 nM in data set [20]. The half-life in [8] and in [11] was greater than 2 h throughout. Further, the inhibition entry in [10] is “Dose-Dependent Effect”. In addition, the remaining at 1 h in data set [14] is 84%. Also, in data set [16], the outcome was Active. In data set [22], this compound had a Cmax of 280.23 ng/mL.
